Measurements gathered from unrelated publications.
Observed: enzyme activity
Mode: inhibitor
CDK2: Cyclin-dependent kinase 2 (CDK2, Homo sapiens, UniProt P24941)
CDK2 with cyclin A: Cyclin-dependent kinase 2, with cyclin A (CDK2, Homo sapiens, UniProt P24941)

Compound	target	test	setting	inhibition [%]
CN(c1ncccc1CNc1nc(Nc2ccc3c(c2)CC(=O)N3)ncc1C(F)(F)F)S(C)(=O)=O	CDK2	–	1 µM	94.4
CNC(=O)c1ccccc1Nc1cc(Nc2ccc(N3CCOCC3)cc2OC)ncc1C(F)(F)F	CDK2	–	1 µM	> 50
COc1cc2ncnc(Nc3ccc(Oc4ccccc4)cc3C)c2cc1OC	CDK2 with cyclin A	–	1 µM	-14
CN(C)C1CCN(CC#Cc2nn(C3CCCC3)c3nc(NCc4ccccc4)ncc23)C1 (stereo not shown)	CDK2 with cyclin A	FRET	10 µM	4
Cn1cnc(Br)c1C1=CN(c2ncnc3[nH]cnc23)CCS1	CDK2	radiometric	50 nM	20.5
CCCS(=O)(=O)Nc1ccc(F)c(C(=O)c2c[nH]c3ncc(-c4ccc(Cl)cc4)cc23)c1F	CDK2 with cyclin A	–	1 µM	< 10
CC/C(=N\NC(=O)NCc1cccc(O)c1)c1ccc(O)c(C)c1O	Cyclin-dependent kinase 2, with cyclin A2 (CDK2, Homo sapiens, UniProt P24941)	–	0.1 µM	0.5
COc1cc(-c2cc(-c3ccc(N4CCNCC4)cc3)cnc2N)cc(OC)c1OC	CDK2 with cyclin A	–	0.1 µM	1
CN1CC(Oc2cnc(C#N)cc2-c2ccn3nc(NC(=O)C4CC4)cc3c2)C1	Cyclin-dependent kinase 2, with cyclin E (CDK2, Homo sapiens, UniProt P24941)	–	1 µM	-13
C=CC(=O)Nc1cc(Nc2nccc(Nc3cc(Cl)c(F)cc3C(C)(C)O)n2)c(OC)cc1N1CC[C@@H](N(C)C)C1	CDK2 with cyclin A	–	1 µM	-13
CNc1cccc2cc(C(=O)Nc3ccc(C(=O)O)cc3)c(=O)[nH]c12	CDK2	–	10 µM	-0.24
Cn1cncc1C1=CN(c2ncnc3[nH]cnc23)CCS1	CDK2	radiometric	50 nM	12.6
CS(=O)(=O)Nc1cccc(-c2csc(NC(=O)CSc3nc4nccnc4c(=O)n3CCc3ccccc3)n2)c1	Cyclin-dependent kinase 2, with cyclin O (CDK2, Homo sapiens, UniProt P24941)	–	10 µM	8
